Experimental data as given in ChEMBL document CHEMBL1155099, “Natural products in parallel synthesis: triazole libraries of nonactic acid” (2008).
Calls of active or inactive are those of the source.

Columns and labels:
Type in all cases: functional, organism-based
Saccharomyces cerevisiae = test: Antifungal activity against Saccharomyces cerevisiae at 1 mM by almar blue dye reduction assay
Summary of the method: (§1)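 Single-point primary screen at 1 mM using Alamar Blue dye reduction as the growth read-out.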

Bacillus subtilis = test: Antibacterial activity against Bacillus subtilis at 1 mM by almar blue dye reduction assay; summary of the method: as §1
Candida albicans = test: Antifungal activity against Candida albicans at 1 mM by almar blue dye reduction assay; summary of the method: as §1
Escherichia coli = test: Antibacterial activity against Escherichia coli at 1 mM by almar blue dye reduction assay; summary of the method: as §1
Bacillus anthracis = test: Antibacterial activity against Bacillus anthracis at 1mM by almar blue dye reduction assay
Cryptococcus neoformans = test: Antifungal activity against Cryptococcus neoformans at 1 mM by almar blue dye reduction assay; summary of the method: as §1
Bacillus cereus = test: Antibacterial activity against Bacillus cereus at 1 mM by almar blue dye reduction assay; summary of the method: as §1
Staphylococcus aureus = test: Antibacterial activity against Staphylococcus aureus at 1 mM by almar blue dye reduction assay; summary of the method: as §1
Pseudomonas aeruginosa = test: Antibacterial activity against Pseudomonas aeruginosa at 1 mM by almar blue dye reduction assay; summary of the method: as §1

Measured: Activity

C[C@H](C[C@@H]1CC[C@H]([C@@H](C)C(=O)N2CCCC2)O1)n1cc(C#CCOc2ccccc2)nn1
inactive: all assays above

CCCCCC#Cc1cn([C@H](C)C[C@@H]2CC[C@H]([C@@H](C)C(=O)N3CCCC3)O2)nn1
inactive: all assays above

CC(C)NC(=O)[C@H](C)[C@H]1CC[C@@H](C[C@@H](C)n2cc(C#CCOc3ccccc3)nn2)O1
inactive: all assays above

C[C@H](C[C@@H]1CC[C@H]([C@@H](C)C(=O)N(C)Cc2ccccc2)O1)n1cc(C#CCOc2cccc(-c3ccccc3)c2)nn1
inactive: all assays above

C[C@H](C[C@@H]1CC[C@H]([C@@H](C)C(=O)N(C)Cc2ccccc2)O1)n1cc(C#CCCCC#N)nn1
inactive: all assays above

C[C@H](C[C@@H]1CC[C@H]([C@@H](C)C(=O)N2CCCC2)O1)n1cc(C#Cc2ccc(Oc3ccccc3)cc2)nn1
inactive: all assays above

CCN(CC)C(=O)[C@H](C)[C@H]1CC[C@@H](C[C@@H](C)n2cc(C#CCCCC#N)nn2)O1
inactive: all assays above

CC(C)NC(=O)[C@H](C)[C@H]1CC[C@@H](C[C@@H](C)n2cc(C#CC3=CCCCC3)nn2)O1
inactive: all assays above

CCC(=O)OCC#Cc1cn([C@H](C)CC2CCC([C@@H](C)C(=O)N3CCN(CC4CCCO4)CC3)O2)nn1 (single isomer, unassigned)
inactive: all assays above

CCC(=O)OCC#Cc1cn([C@H](C)CC2CCC([C@@H](C)C(=O)N(C)Cc3ccccc3)O2)nn1 (single isomer, unassigned)
inactive: all assays above

CCC(=O)OCC#Cc1cn([C@H](C)CC2CCC([C@@H](C)C(=O)NC(C)C)O2)nn1 (single isomer, unassigned)
inactive: all assays above

COCC#Cc1cn([C@H](C)C[C@@H]2CC[C@H]([C@@H](C)C(=O)N3CCN(CC4CCCO4)CC3)O2)nn1 (some centres not stated)
inactive: all assays above

CCCCN(CC#Cc1cn([C@H](C)C[C@@H]2CC[C@H]([C@@H](C)C(=O)N3CCCC3)O2)nn1)CCCC
inactive: all assays above

C[C@H](C[C@@H]1CC[C@H]([C@@H](C)C(=O)N2CCCC2)O1)n1cc(C#CCN(C)CCc2ccccc2)nn1
inactive: all assays above

C[C@H](C[C@@H]1CC[C@H]([C@@H](C)C(=O)N(C)Cc2ccccc2)O1)n1cc(C#Cc2ccccc2)nn1
inactive: all assays above

CCN(CC)C(=O)[C@H](C)[C@H]1CC[C@@H](C[C@@H](C)n2cc(C#CCN3CCN(c4ccccc4)CC3)nn2)O1
inactive: all assays above

COc1cccc(OCC#Cc2cn([C@H](C)C[C@@H]3CC[C@H]([C@@H](C)C(=O)N(C)Cc4ccccc4)O3)nn2)c1OC
inactive: all assays above

CC(C)NC(=O)[C@H](C)[C@H]1CC[C@@H](C[C@@H](C)n2cc(C#CCN(C)CCc3ccccc3)nn2)O1
inactive: all assays above
